The results in this text go back to ChEMBL document CHEMBL1765063, “Synthesis and anti-melanogenic activity of hydroxyphenyl benzyl ether analogues” (Bioorg Med Chem, 2011).

Structures are written as SMILES.

In the first assay the target is T1, Tyrosinase (Mus musculus) (UniProt P11344).
T1 sequence (whole entry): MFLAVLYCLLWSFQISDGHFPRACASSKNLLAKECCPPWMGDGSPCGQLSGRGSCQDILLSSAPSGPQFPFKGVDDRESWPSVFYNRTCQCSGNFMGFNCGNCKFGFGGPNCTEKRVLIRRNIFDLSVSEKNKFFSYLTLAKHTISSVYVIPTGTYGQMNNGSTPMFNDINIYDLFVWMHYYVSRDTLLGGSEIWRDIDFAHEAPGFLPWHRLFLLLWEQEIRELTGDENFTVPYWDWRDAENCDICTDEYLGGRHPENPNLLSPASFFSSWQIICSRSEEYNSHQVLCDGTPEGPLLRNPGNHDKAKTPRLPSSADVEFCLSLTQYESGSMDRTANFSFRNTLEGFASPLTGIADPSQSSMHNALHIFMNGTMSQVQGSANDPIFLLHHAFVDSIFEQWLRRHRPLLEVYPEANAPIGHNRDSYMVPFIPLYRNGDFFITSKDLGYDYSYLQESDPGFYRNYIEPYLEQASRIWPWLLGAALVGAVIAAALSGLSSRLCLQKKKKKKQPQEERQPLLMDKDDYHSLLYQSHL
As to the kind of experiment: Inhibition of tyrosinase activity in alpha-MSH-stimulated mouse B16 cells at 100 uM using L-tyrosine as substrate.
Conditions: not given
In kind it is cell-based. Put shortly:
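Enzyme source: B16 cells stimulated 48 h with 10 nM α-MSH, sonicated on ice and centrifuged. Supernatant dialysed against 50 mM sodium phosphate, pH 6.8. Compound preincubated with the cell-free enzyme, then 5 mM L-tyrosine added as substrate. Initial rate of dopachrome formation followed at 475 nm. One unit converts 1 nmol L-tyrosine per min.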
In the case of `COc1cc(COc2cc(O)cc(OCc3cc(OC)cc(OC)c3)c2)cc(OC)c1`, the inhibition (usually the percentage by which the read-out fell short of the control) was determined as 0%.

`Oc1cc(OCc2cccc(Cl)c2)cc(OCc2cccc(Cl)c2)c1` had an inhibition of 1.5%.

For `Oc1ccc(OCc2ccc(F)cc2)cc1`, the inhibition came to 1.5%.

`COc1cc(COc2cc(O)cc(O)c2)cc(OC)c1` returned an inhibition of 27.5%.

In turn, `Oc1cc(OCc2ccc(Cl)c(Cl)c2)cc(OCc2ccc(Cl)c(Cl)c2)c1` showed an inhibition of 0%.

`Oc1cc(OCc2ccc(F)cc2)cc(OCc2ccc(F)cc2)c1` registered an inhibition of 5.5%.

Consider `Oc1cc(O)cc(OCc2cccc(Cl)c2)c1`, for which the inhibition was 70.5%.

`Oc1ccc(OCc2ccccc2Cl)cc1` yielded an inhibition of 0%.

`Oc1cc(O)cc(OCc2ccccc2Cl)c1` returned an inhibition of 45.5%.

`Oc1cc(O)cc(OCc2ccc(F)cc2)c1` showed an inhibition of 55.5%.

With `Oc1cc(OCc2ccccc2Cl)cc(OCc2ccccc2Cl)c1`, the inhibition turned out to be 3.5%.

`Oc1ccc(OCc2cccc(Cl)c2)cc1` returned an inhibition of 1%.

Take `Oc1cc(O)cc(OCc2ccc(Cl)c(Cl)c2)c1`: the inhibition stood at 66%.

Take `COc1cc(COc2ccc(O)cc2)cc(OC)c1`: the inhibition worked out at 0%.

Consider `Oc1ccc(OCc2ccc(Cl)c(Cl)c2)cc1`, for which the inhibition turned out to be 9.5%.

The subject of another assay is Radical scavenging activity. As to the kind of experiment: Antioxidant activity assessed as DPPH free radical scavenging activity at 100 uM after 30 mins. Format: functional.
Conditions: not given
Put shortly: (§1)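 Compounds in ethanol mixed 1:1 by volume with 200 µM DPPH stock (stock concentration). Shaken 30 min at room temperature, absorbance read at 517 nm. Percent scavenging taken against DPPH without compound, blank-corrected. Screening done at 100 µM final. […] Triplicate runs, vitamin C as positive control.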
Background: The DPPH test is a chemical assay of radical scavenging.
With `COc1cc(COc2cc(O)cc(OCc3cc(OC)cc(OC)c3)c2)cc(OC)c1`, the inhibition amounted to 27.4%.

Take `Oc1cc(OCc2cccc(Cl)c2)cc(OCc2cccc(Cl)c2)c1`: the inhibition was 22.1%.

`Oc1ccc(OCc2ccc(F)cc2)cc1`: the inhibition amounted to 48.2%.

For `COc1cc(COc2cc(O)cc(O)c2)cc(OC)c1`, the inhibition is 46.8%.

With `COc1cc(COc2cc(O)cc(OC(C)=O)c2)cc(OC)c1`, the inhibition worked out at 1.7%.

Turning to `Oc1cc(OCc2ccc(Cl)c(Cl)c2)cc(OCc2ccc(Cl)c(Cl)c2)c1`, the inhibition amounted to 17%.

As for `Oc1cc(OCc2ccc(F)cc2)cc(OCc2ccc(F)cc2)c1`, the inhibition was determined as 21.2%.

Regarding `Oc1cc(O)cc(OCc2cccc(Cl)c2)c1`, the inhibition turned out to be 49%.

As for `Oc1ccc(OCc2ccccc2Cl)cc1`, the inhibition came to 46.5%.

For the compound `O=C1O[C@H]([C@@H](O)CO)C(O)=C1O` [ASCORBIC ACID], the inhibition turned out to be 93.9%.

Regarding `Oc1cc(O)cc(OCc2ccccc2Cl)c1`, the inhibition was found to be 42.8%.

Turning to `Oc1cc(O)cc(OCc2ccc(F)cc2)c1`, the inhibition turned out to be 46.6%.

As to `CC(=O)Oc1cc(O)cc(OCc2ccc(Cl)c(Cl)c2)c1`, the inhibition worked out at 8%.

Turning to `Oc1cc(OCc2ccccc2Cl)cc(OCc2ccccc2Cl)c1`, the inhibition worked out at 15.6%.

`Oc1ccc(OCc2cccc(Cl)c2)cc1`: the inhibition was determined as 54.7%.

Consider `Oc1cc(O)cc(OCc2ccc(Cl)c(Cl)c2)c1`, for which the inhibition was found to be 37.3%.

As for `COc1cc(COc2ccc(O)cc2)cc(OC)c1`, the inhibition turned out to be 54.1%.

`Oc1ccc(OCc2ccc(Cl)c(Cl)c2)cc1`: the inhibition turned out to be 33.2%.

The next assay relates to B16. In words: Inhibition of alpha-MSH-induced melanin synthesis in mouse B16 cells grown in a 5% CO2-95% air atmosphere at 10 uM after 3 days. Format: functional. Particulars: B16, 72 h. Put shortly: (§2)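 Mouse B16 melanoma cells seeded at 2.5×10^3 per well in DMEM with 10% FBS and grown 1 day at 37 °C. α-MSH was added together with compound at various concentrations, then cells were incubated 3 days at 37 °C. Absorbance at 405 nm was read against a synthetic melanin standard curve (melanin dissolved in 0.85 N KOH). IC50 is the mean of triplicate determinations.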
As to `COc1cc(COc2cc(O)cc(OCc3cc(OC)cc(OC)c3)c2)cc(OC)c1`, the inhibition at 10 µM was found to be 6%.

Turning to `Oc1cc(OCc2cccc(Cl)c2)cc(OCc2cccc(Cl)c2)c1`, the inhibition at 10 µM amounted to 21%.

With `Oc1ccc(OCc2ccc(F)cc2)cc1`, the inhibition at 10 µM turned out to be 42%.

For the compound `COc1cc(COc2cc(O)cc(O)c2)cc(OC)c1`, at 10 µM the inhibition was 19%.

For `Oc1cc(OCc2ccc(Cl)c(Cl)c2)cc(OCc2ccc(Cl)c(Cl)c2)c1`, the inhibition at 10 µM is 4%.

As for `Oc1cc(OCc2ccc(F)cc2)cc(OCc2ccc(F)cc2)c1`, 10 µM produced 12% inhibition.

For `Oc1cc(O)cc(OCc2cccc(Cl)c2)c1`, at 10 µM the inhibition was 18%.

In turn, `Oc1ccc(OCc2ccccc2Cl)cc1` had an inhibition at 10 µM of 55%.

The compound `Oc1cc(O)cc(OCc2ccccc2Cl)c1` had an inhibition at 10 µM of 11%.

`Oc1cc(O)cc(OCc2ccc(F)cc2)c1`: the inhibition at 10 µM turned out to be 14%.

`Oc1cc(OCc2ccccc2Cl)cc(OCc2ccccc2Cl)c1` had an inhibition at 10 µM of 33%.

Compound `Oc1ccc(OCc2cccc(Cl)c2)cc1` showed an inhibition at 10 µM of 78%.

Regarding `Oc1cc(O)cc(OCc2ccc(Cl)c(Cl)c2)c1`, the inhibition at 10 µM was 15%.

As for `COc1cc(COc2ccc(O)cc2)cc(OC)c1`, the inhibition at 10 µM is greater than 100%.

`Oc1ccc(OCc2ccc(Cl)c(Cl)c2)cc1` showed an inhibition at 10 µM of 87%.

Another assay has as its system B16. As to the kind of experiment: Inhibition of alpha-MSH-induced melanin synthesis in mouse B16 cells grown in a 5% CO2-95% air atmosphere after 3 days. In kind it is functional, cell-based. To be noted: B16, 72 h. Put shortly: as §2
For the compound `OC[C@H]1O[C@@H](Oc2ccc(O)cc2)[C@H](O)[C@@H](O)[C@@H]1O` [ARBUTIN], half-maximal inhibition (IC50) was put at 99 µM.

`Oc1ccc(OCc2cccc(Cl)c2)cc1`: it took 1.83 µM to reach half-maximal inhibition (IC50).

Turning to `COc1cc(COc2ccc(O)cc2)cc(OC)c1`, inhibition was half-maximal at 1.93 µM (IC50).

For `Oc1ccc(OCc2ccc(Cl)c(Cl)c2)cc1`, the IC50 (in general, the concentration that inhibits the measured activity by half) was determined as 1.87 µM.

The subject of a further assay is Radical scavenging activity. As to the kind of experiment: Antioxidant activity assessed as DPPH free radical scavenging activity after 30 mins. In kind it is functional.
Conditions: not given
Put shortly:
as §1
As to `Oc1ccc(OCc2ccc(F)cc2)cc1`, the EC50 (usually the midpoint of the concentration-response curve) came to 102 µM.

`COc1cc(COc2cc(O)cc(O)c2)cc(OC)c1`: the half-maximal effective concentration (EC50) stood at 129 µM.

With `Oc1cc(O)cc(OCc2cccc(Cl)c2)c1`, the EC50 was 119 µM.

`Oc1ccc(OCc2ccccc2Cl)cc1`: the EC50 stood at 113 µM.

`O=C1O[C@H]([C@@H](O)CO)C(O)=C1O` [ASCORBIC ACID]: the EC50 is 26.2 µM.

As for `Oc1cc(O)cc(OCc2ccccc2Cl)c1`, the EC50 is 165 µM.

For `Oc1cc(O)cc(OCc2ccc(F)cc2)c1`, the concentration for a half-maximal effect (EC50) came out at 140 µM.

Consider `Oc1ccc(OCc2cccc(Cl)c2)cc1`, for which the half-maximal effective concentration (EC50) came to 76.8 µM.

Take `COc1cc(COc2ccc(O)cc2)cc(OC)c1`: the concentration for a half-maximal effect (EC50) is 76.3 µM.

For the next assay, the target named is T2, Tyrosinase (Mus musculus, UniProt P11344).
T2 sequence (P11344 whole entry): T1 sequence (whole entry)
As to the kind of experiment: Inhibition of tyrosinase activity in alpha-MSH-stimulated mouse B16 cells using L-tyrosine as substrate. In kind it is cell-based.
Conditions: not given
Put shortly: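 Enzyme source: B16 cells stimulated 48 h with 10 nM α-MSH, sonicated on ice and centrifuged. Supernatant dialysed against 50 mM sodium phosphate, pH 6.8. Compound preincubated with the cell-free enzyme, then 5 mM L-tyrosine added as substrate. One unit converts 1 nmol L-tyrosine per min.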
The compound `Oc1cc(O)cc(OCc2cccc(Cl)c2)c1` registered a 50% inhibitory concentration (IC50) of 54.7 µM.

The compound `Oc1cc(O)cc(OCc2ccc(F)cc2)c1` returned an IC50 of 90 µM.

`Oc1cc(O)cc(OCc2ccc(Cl)c(Cl)c2)c1`: the 50% inhibitory concentration (IC50) came to 66.4 µM.
